High-throughput results deposited in PubChem by several laboratories.
The list is not random: actives were taken first. Their share in the collection is about 2.8%.
NPY2 pot ag – potentiators or agonists of human neuropeptide Y receptor Y2; P49146; cells expressing NPY-Y2, potentiator/agonist read-out; activation, % at 3.6 µM; hit rate 0.45% among 220,000; in the data active = activation above about 27%;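 also: cells stimulated with NPY near EC25 plus isoproterenol at EC100; 0% = vehicle plus submaximal agonist and 100% = vehicle plus saturating agonist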
NPY Y1 blocker – blocks the human neuropeptide Y Y1 receptor. P25929. HEK293-CNG Y1 cells, membrane potential fluorescence; NPY at EC95, then isoproterenol. inhibition, % at 3.6 µM. hit rate 1% among 200,000. AID 1040;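 active = inhibition above the campaign mean inhibition of all tested compounds plus 3 SD, cut at about 20% in these data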;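 also: 0% = DMSO wells given NPY plus isoproterenol and 100% = isoproterenol alone without NPY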
Target sequence (P25929 whole entry, looked up): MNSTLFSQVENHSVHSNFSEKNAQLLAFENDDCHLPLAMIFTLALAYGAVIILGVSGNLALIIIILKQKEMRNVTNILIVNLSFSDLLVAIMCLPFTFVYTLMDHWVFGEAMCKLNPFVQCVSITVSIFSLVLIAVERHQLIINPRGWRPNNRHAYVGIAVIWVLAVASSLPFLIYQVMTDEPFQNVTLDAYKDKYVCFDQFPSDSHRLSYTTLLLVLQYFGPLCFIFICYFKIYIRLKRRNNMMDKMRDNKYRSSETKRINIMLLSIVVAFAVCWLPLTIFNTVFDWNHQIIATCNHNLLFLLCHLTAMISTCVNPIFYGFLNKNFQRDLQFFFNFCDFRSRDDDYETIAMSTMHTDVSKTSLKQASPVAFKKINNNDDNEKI
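Assay system: HEK293 cells with Y1 receptor plus CNG channel | Probe or stimulus: NPY (25 nM), isoproterenol (1 µM), Ro 20-1724 (25 µM) | Timing: Compound incubation 1 h at room temperature, readout 45 min post-stimulation | Measured by: Membrane-potential fluorescent dye readout | Benchmarks: High control isoproterenol alone, low control NPY with isoproterenol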
EP2 modulator – modulators of human EP2 prostaglandin E2 receptor; P43116; EP2-expressing cells, cAMP HTRF FRET, PGE2 co-stimulation; induction, % at 25 µM; hit rate 0.83% among 260,000; AID 940;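 active = compounds whose cAMP rise, as percent of the full-agonist control response, exceeds 60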;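 also: rat C6 glioma line stably carrying human EP2 under a CMV promoter; the protocol text gives 20 µM as final concentration; 100% = response of wells given 1 µM PGE2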
Target sequence (P43116 whole entry, looked up): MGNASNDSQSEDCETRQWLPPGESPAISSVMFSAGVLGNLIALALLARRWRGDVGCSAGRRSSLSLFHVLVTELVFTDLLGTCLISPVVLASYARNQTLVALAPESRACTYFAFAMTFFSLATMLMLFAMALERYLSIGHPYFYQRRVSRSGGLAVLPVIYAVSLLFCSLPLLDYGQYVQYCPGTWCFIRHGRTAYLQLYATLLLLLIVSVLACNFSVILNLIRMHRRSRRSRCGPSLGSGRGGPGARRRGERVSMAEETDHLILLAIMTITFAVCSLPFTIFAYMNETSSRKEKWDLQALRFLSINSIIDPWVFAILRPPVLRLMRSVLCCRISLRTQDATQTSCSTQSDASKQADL
NPY Y2 blocker – NPY-Y2 (human) receptor antagonism | P49146 | NPY-Y2 expressing cells, antagonist mode | inhibition, % at 2.7 µM | hit rate 0.99% among 140,000; in the data active = inhibition above about 17%;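 also: 0% = vehicle with agonist challenge and 100% = reference antagonist with challenge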
NPY1 pot ag – potentiates or activates human NPY-Y1 receptor | NPY-Y1 expressing cells, potentiator/agonist activation | hit rate 0.37% among 220,000 | activation, % at 3.6 µM | P25929; in the data active = activation above about 33%, passing the limit was not always enough;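 also: cells stimulated with NPY at EC10 then isoproterenol at EC100; 0% = low agonist plus stimulus and 100% = saturating agonist plus stimulus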
EP2 antag – inhibitors of human EP2 prostaglandin E2 receptor; AID 1422; inhibition, % at 25 µM; C6 glioma cells expressing human EP2, cAMP TR-FRET; cells stimulated with saturating PGE2; hit rate 0.52% among 260,000; P43116;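 active = percent inhibition above 40 after rounding to a whole number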;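 also: rat C6 glioma host cells with rolipram phosphodiesterase inhibitor present; the protocol text gives 20 µM as final concentration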
NPY1 antag ctr – human NPY-Y1 antagonism in NPY-Y2 counter-screen. hit rate 19% among 710. shares compounds with NPY Y2 blocker. cell-based NPY-Y1 antagonism counterscreen. AID 1256. inhibition, % at 3.6 µM; in the data active = inhibition above about 20%;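 also: cells challenged with NPY then isoproterenol with cAMP sensed through a CNG channel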
NPY-Y2 ant conf – confirmation of human neuropeptide Y receptor Y2 antagonists. inhibition, % at 2.8 µM. shares compounds with NPY Y2 blocker. hit rate 32% among 710. HEK293 NPY-Y2 CNG channel, membrane potential fluorescence;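 active = mean inhibition of triplicate wells above the hit cutoff set in the primary screen, cut at about 17% in these data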;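 also: 0% = DMSO with NPY challenge and 100% = BIIE0246 high control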
Numbers without * were called inactive; . = not tested or not shown.

SMILES	NPY2 pot ag	NPY Y1 blocker	EP2 modulator	NPY Y2 blocker	NPY1 pot ag	EP2 antag	NPY1 antag ctr	NPY-Y2 ant conf
O=C(Nc1ccc(F)cc1F)c1ccc(COc2c(F)c(F)cc(F)c2F)o1	-27.3	10.5	14.8	17.6*	-39.9	4.4	9.6	8.8
CC(=O)O[C@H]1CC[C@]2(C)C3=CC(=O)[C@@]4(C)C(C[C@@H]5OC6(OCC(C)CC6Br)[C@@H](C)[C@@H]54)C3CC[C@H]2C1 (stereo partly drawn)	.	.	-4.5	.	.	7.1	.	.
CC1(C)C2CCC(C2)C1(C)NC(=O)CN1CC=CCC1 (stereo not drawn)	.	.	31.6	.	.	7.0	.	.
C#CCOc1ccccc1CN1CCC(NC(C)=O)(c2ccccc2F)CC1	.	.	-20.6	.	.	8.9	.	.
CCN1CCCC1CNC(=O)Cn1nc(C)n2c(cc3sccc32)c1=O (stereo not drawn)	.	.	1.3	.	.	.	.	.
COc1ccc(/C=N/NC(=O)CCOc2ccccc2C)cc1OC	13.4	7.6	-26.2	35.0*	-17.6	13.4	11.9	15.8
COc1cccc(Nc2nc(NCC3CCCO3)c3ccccc3n2)c1 (stereo not drawn)	-4.7	15.3	-53.8	24.4*	-20.3	52.5*	21.1*	13.8
COC(=O)c1ccc(NC(=O)Cn2c(-c3nonc3N)nc3ccccc32)cc1	22.4	-1.3	13.3	.	4.3	4.0	.	.
COc1cccc(C2NC(=O)c3ccccc3O2)c1OC (stereo not drawn)	4.8	11.8	-4.6	2.0	19.4	5.9	.	.
CCCCNC(=O)Cn1nc(-c2cc3c(s2)CCC3)oc1=O	.	.	-32.2	.	.	3.0	.	.
CCc1ccc2[nH]c(=O)c(CN(Cc3ccccc3)Cc3nnnn3C3CCCCC3)cc2c1	.	.	74.4*	.	.	17.1	.	.
O=C(Nc1nc2c(Cl)cccc2s1)c1cccnc1	.	.	-102.4	.	.	19.7	.	.
C=CCn1c(CCNC(=O)c2cccs2)nnc1SCC(=O)c1ccc(Cl)cc1	2.9	5.3	2.6	1.8	-7.6	4.6	.	.
CCOC(=O)/C(N=Nc1ccc(Cl)cc1)=C(/O)c1ccc([N+](=O)[O-])cc1	-7.3	0.1	10.4	17.3*	5.1	.	-0.8	-0.9
COc1ccc(-n2ncc3c(=O)n(CC(=O)c4ccccc4)cnc32)cc1	.	.	15.8	.	.	12.9	.	.
CC(C)(C)n1nnnc1C(c1cccs1)N(Cc1ccc(Cl)cc1)CC1CCCO1 (stereo not drawn)	2.4	11.3	29.6	28.3*	-20.6	3.2	19.4	10.8
CNc1ncc(C(=O)c2ccc(-c3ccccc3)cc2)s1	-21.1	.	6.3	.	11.9	3.6	.	.
CCc1nn(CC(=O)N(Cc2ccccn2)C2CC2)c(=O)c2cc3ccsc3n12	.	.	-5.4	.	.	.	.	.
CC(C(=O)N1CCC(C(=O)c2nc3ccccc3s2)CC1)c1ccccc1 (stereo not drawn)	.	.	-38.7	.	.	.	.	.
CCOC(=O)c1cc2c(=O)n3ccccc3nc2n(CCCOC)c1=NC(C)=O	7.8	-1.1	11.6	20.8*	3.5	.	1.2	3.3
S=C(NCCc1ccccc1)N/N=C/c1ccccc1Cl	-22.8	10.1	-0.1	42.8*	-57.3	11.4	18.4	17.6*
CCN(CC)c1ccc(Nc2nc(N3CCOCC3)c3ccccc3n2)cc1	17.9	1.3	-5.5	7.2	32.0	9.5	.	.
Cc1ccc(Nc2nc(N)nc(CSc3nc(C)cc(C)n3)n2)cc1	10.8	7.1	-13.6	28.7*	11.4	15.0	0.7	2.5
COc1ccc(Nc2nc(N3CCCC3)c3ccccc3n2)cc1	4.3	14.1	-29.1	32.2*	-24.1	19.8	24.4*	33.8*
O=c1c2ccccc2nc(SCc2cccc(F)c2)n1Cc1ccco1	-2.2	17.6	45.7	19.3*	-20.6	7.3	8.8	12.7
SMILES	NPY2 pot ag	NPY Y1 blocker	EP2 modulator	NPY Y2 blocker	NPY1 pot ag	EP2 antag	NPY1 antag ctr	NPY-Y2 ant conf
COc1cccc(C(=O)N2N=C(c3ccccc3)CC2(O)C(F)(F)F)c1 (stereo not drawn)	6.8	-2.6	47.6	1.3	0.3	7.8	.	.
COc1cccc2sc(N(CCCN(C)C)C(=O)c3sc4ccccc4c3Cl)nc12	-29.8	7.8	-6.9	27.5*	-30.0	4.6	14.8	14.4
CN1CCN(C(=S)c2cn(Cc3ccccc3F)c3ccccc23)CC1	5.8	4.3	-8.4	.	-12.3	-0.9	.	.
O/N=C/c1ccnc(SCc2ccc(Cl)cc2)n1	-9.6	.	-16.2	.	17.3	10.7	.	.
Cc1ccccc1OCCSc1nc(N(C)C)nc(N(C)C)n1	-2.4	0.5	36.3	10.7	-25.8	8.8	.	.
COc1ccc(N2C(=O)c3ccccc3C2=O)cc1	9.6	1.4	14.8	.	16.4	5.8	.	.
C/C(=N\O)c1ccc(N2C(=O)C3CC=C(Cl)CC3C2=O)cc1 (stereo not drawn)	-21.8	12.6	16.9	22.9*	-5.4	3.8	5.4	16.9
Cc1cc(/C=N/n2cnnc2)c(C)n1-c1ccc(OCc2ccc(Cl)cc2Cl)cc1	-9.0	8.2	8.8	22.1*	-57.8	12.7	21.2*	23.7*
COc1ccc(CN2CCc3nc(N4CCC(C)CC4)[nH]c(=O)c3C2)cc1OC	.	.	-10.5	.	.	7.3	.	.
COc1cc(/C=N/N2CCN(C3c4ccccc4-c4ccccc43)CC2)ccc1O	-5.0	9.9	54.6	3.2	-18.1	10.3	.	.
CCc1ccc(/C=N/NC(=S)NCCc2ccccc2)cc1	-13.2	19.3	22.2	32.6*	-3.8	10.4	28.0*	29.8*
Cc1cccc(OCCSc2nc3ncnc(N)c3[nH]2)c1	6.7	2.3	-37.0	.	7.7	5.6	.	.
c1ccc(-c2ccc(-c3cnc4n3CCCCC4)cc2)cc1	-15.5	13.3	19.1	23.8*	-31.1	4.0	8.7	16.9
CCCn1c2ccccc2c2cc(C(=O)O)ccc21	-12.2	7.0	7.2	19.3*	-16.9	.	5.1	7.7
CC1CCCC(NS(=O)(=O)c2cccs2)C1C (stereo not drawn)	.	.	3.5	.	.	6.0	.	.
Cc1[nH]c2ccccc2c1-c1csc(N)n1	.	.	-105.9	.	.	8.1	.	.
COc1ccc(Cl)cc1NC(=O)C1CC(=O)n2c(nc3ccccc32)N1 (stereo not drawn)	.	.	-34.9	.	.	3.8	.	.
COc1ccc2cc(CN3CCC(CO)C3)c(OC)nc2c1 (stereo not drawn)	.	.	-18.0	.	.	7.3	.	.
COc1ccc(C2(NC(=O)COc3ccc4nncn4n3)CCCC2)cc1	.	.	2.8	.	.	4.4	.	.
C=CCOC(=O)C1C(=O)CC(C)(O)C(C(=O)OCC=C)C1c1ccc(OCC)cc1 (stereo not drawn)	-31.6	13.8	8.1	21.9*	-16.0	11.9	15.6	8.8
O=c1c2ccccc2cnn1Cc1n[nH]c(=S)n1-c1ccc(Cl)cc1	4.8	-6.6	18.6	27.5*	9.3	5.8	-0.5	-0.2
COc1cccc(C(c2nnnn2Cc2ccccc2)N2CCN(C3CCCC3)CC2)c1OC (stereo not drawn)	-12.2	0.5	-16.4	18.4*	-33.6	32.5	6.5	6.4
CCOC(=O)c1c(NC(=O)C2C3C=CC(C3)C2C(=O)O)sc2c1CCC(CC)C2 (stereo not drawn)	2.2	-0.1	18.6	3.5	18.1	5.5	.	.
